Measurements as given in ChEMBL document CHEMBL4725242, “Discovery of GS-9688 (Selgantolimod) as a Potent and Selective Oral Toll-Like Receptor 8 Agonist for the Treatment of Chronic Hepatitis B” (J Med Chem, 2020).

Tests used:
[1] = Immunomodulatory activity in human primary hepatocytes infected with HBV assessed as stimulation of CD8+T cell response to virus by measuring decrease in HBV RNA production treated with media from PBMC stimulated with 10 nM compound for 10 days by PCR analysis relative to control; type: functional; design: scale not given: the % may be the effect or the level left; conditions: time 10 day
[2] = Apparent permeability across apical to basolateral side in human Caco2 cells measured after 1 to 2 hrs by LC-MS/MS analysis; conditions: Caco-2
[3] = Oral bioavailability in Beagle dog at 0.5 mg/kg administered via gavage by HPLC-MS analysis; type: ADME, organism-based, Canis lupus familiaris; conditions: in vivo
Summary of the method: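 Oral dosing in 2% ethanol/40% PEG 300/58% 0.01N HCl: Sprague Dawley rats 5 mg/kg, beagle dogs 0.5 mg/kg, cynomolgus monkeys 3 mg/kg.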

[4] = Selectivity index, ratio of CC50 for human MT4 cells to EC50 for TLR8 in human cryopreserved PBMC assessed as induction of IL-12p40 production
[5] = target: T1, Toll-like receptor 8 (Homo sapiens, UniProt Q9NR97); assay: Agonist activity at TLR8 in human cryopreserved PBMC assessed as induction of IL-12p40 production measured after 24 hrs
T1 sequence (Q9NR97 whole entry): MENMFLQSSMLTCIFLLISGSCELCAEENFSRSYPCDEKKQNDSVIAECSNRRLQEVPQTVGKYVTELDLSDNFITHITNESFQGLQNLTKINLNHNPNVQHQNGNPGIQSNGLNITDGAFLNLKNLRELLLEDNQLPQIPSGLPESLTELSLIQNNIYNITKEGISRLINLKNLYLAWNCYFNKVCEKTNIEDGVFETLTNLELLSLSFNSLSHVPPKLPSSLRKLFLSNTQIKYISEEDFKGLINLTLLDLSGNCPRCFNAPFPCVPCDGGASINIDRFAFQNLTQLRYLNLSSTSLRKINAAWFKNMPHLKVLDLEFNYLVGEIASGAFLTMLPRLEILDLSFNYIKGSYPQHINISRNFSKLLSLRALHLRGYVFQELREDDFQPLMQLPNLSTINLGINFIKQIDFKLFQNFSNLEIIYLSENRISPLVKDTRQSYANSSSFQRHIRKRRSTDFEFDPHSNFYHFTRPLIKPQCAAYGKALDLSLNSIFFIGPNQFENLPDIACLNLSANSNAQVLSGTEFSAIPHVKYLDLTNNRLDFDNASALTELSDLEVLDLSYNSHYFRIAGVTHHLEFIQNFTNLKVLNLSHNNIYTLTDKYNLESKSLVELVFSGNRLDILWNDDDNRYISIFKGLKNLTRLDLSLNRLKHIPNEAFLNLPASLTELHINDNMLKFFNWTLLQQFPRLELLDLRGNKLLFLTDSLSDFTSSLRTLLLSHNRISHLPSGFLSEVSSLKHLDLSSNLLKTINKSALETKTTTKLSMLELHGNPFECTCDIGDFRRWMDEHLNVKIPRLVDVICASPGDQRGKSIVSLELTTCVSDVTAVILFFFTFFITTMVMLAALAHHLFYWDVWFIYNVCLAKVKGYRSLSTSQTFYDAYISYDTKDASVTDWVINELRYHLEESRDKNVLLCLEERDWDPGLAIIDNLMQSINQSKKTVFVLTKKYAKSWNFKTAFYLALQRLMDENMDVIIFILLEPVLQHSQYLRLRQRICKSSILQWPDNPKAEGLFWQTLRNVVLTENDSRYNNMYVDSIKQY

[6] = target: T2, Toll-like receptor 7 (Homo sapiens, UniProt Q9NYK1); assay: Agonist activity at TLR7 in human cryopreserved PBMC assessed as induction of IFNalpha production measured after 24 hrs
T2 sequence (Q9NYK1 whole entry): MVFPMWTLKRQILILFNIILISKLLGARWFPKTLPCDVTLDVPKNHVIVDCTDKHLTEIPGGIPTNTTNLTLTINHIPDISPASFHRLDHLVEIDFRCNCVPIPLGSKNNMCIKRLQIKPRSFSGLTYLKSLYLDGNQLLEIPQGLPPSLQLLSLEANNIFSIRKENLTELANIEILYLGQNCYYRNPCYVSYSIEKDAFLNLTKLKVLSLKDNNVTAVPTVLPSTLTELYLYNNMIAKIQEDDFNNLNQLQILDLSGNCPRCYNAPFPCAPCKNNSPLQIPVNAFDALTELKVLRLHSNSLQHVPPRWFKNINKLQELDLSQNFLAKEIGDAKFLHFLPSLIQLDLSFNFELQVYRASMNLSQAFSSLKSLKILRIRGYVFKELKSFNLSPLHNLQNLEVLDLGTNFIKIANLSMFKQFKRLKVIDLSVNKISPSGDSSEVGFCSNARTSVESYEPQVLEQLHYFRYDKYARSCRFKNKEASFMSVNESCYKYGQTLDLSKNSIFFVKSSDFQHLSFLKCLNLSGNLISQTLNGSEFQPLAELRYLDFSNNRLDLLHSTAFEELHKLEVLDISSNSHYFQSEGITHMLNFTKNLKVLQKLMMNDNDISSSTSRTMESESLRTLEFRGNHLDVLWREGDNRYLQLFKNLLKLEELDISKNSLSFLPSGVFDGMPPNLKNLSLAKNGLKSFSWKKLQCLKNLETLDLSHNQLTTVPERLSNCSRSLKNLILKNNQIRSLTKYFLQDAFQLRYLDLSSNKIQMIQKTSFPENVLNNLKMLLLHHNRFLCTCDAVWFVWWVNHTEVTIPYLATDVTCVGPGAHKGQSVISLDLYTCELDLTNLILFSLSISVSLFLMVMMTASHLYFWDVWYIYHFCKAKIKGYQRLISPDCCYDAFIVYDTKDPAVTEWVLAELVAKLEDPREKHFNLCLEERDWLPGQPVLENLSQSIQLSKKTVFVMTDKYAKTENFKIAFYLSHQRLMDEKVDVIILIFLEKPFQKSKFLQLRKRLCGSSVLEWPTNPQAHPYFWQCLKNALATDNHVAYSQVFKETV
Summary of the method: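 Cryopreserved healthy-donor human PBMC, recovered 2 h at 37°C/5% CO2, then 100k cells/well in RPMI/10% FBS exposed 24 h at 37°C to a 10-point half-log dilution series (0.5% final DMSO). Supernatant IFNα-2a quantified by MSD electrochemiluminescence immunoassay. For the ratio, divided by the IL-12p40 EC50 from the same PBMC screen.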

[7] = Half life in Sprague-Dawley rat at 1 mg/kg, iv administered as 30 mins infusion by HPLC-MS analysis; type: ADME, organism-based; conditions: in vivo
Summary of the method: (§1)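 30-min intravenous infusion: Sprague Dawley rats 1 mg/kg, beagle dogs 0.25 mg/kg, cynomolgus monkeys 0.1 mg/kg; n = 3 per species, reported as mean ± SD.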

[8] = Clearance in cynomolgus monkey at 0.1 mg/kg, iv administered as 30 mins infusion by HPLC-MS analysis; type: ADME, organism-based, Macaca fascicularis; conditions: in vivo; summary of the method: as §1

CCCC[C@](C)(CO)Nc1nc(N)nc2cc(F)cnc12 [SELGANTOLIMOD]
Activity [1]: >50% | Papp A→B [2]: 7.9 ×10⁻⁶ cm/s | bioavailability [3]: 0.8% | Ratio CC50/EC50 [4]: 77 | EC50 [5]: 0.22 µM | EC50 [6]: > 50 µM | half-life [7]: 1.45 h | clearance [8]: 103 mL/min/kg
